From ChEMBL document CHEMBL1817648, “Synthesis and in vitro antibacterial activity of a series of novel gatifloxacin derivatives” (Eur J Med Chem, 2011)
Values after ≈ are worked out from the molar mass of the structure shown.

How the values were obtained:
[1] = Cytotoxicity against african green monkey Vero cells after 72 hrs by MTT assay; assay type: cell-based; settings: chlorocebus sabaeus
Method in brief: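 Vero cells were kept in Minimum Essential Medium with Earle's salts plus 10% fetal bovine serum at 37 °C under 5% CO₂. Cells were seeded at 1 × 10⁴ per well and allowed to recover 24 h. Medium was then replaced with assay medium containing compound or no drug, and cells were exposed for 72 h. CC₅₀ is the 50% cellular cytotoxic concentration.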

Staphylococcus aureus [2] = assay: Antibacterial activity against Staphylococcus aureus ATCC 25923 after 18 to 24 hrs by NCCLS M100-S11 two fold serial dilution method; assay type: functional; settings: ATCC25923
Staphylococcus aureus [3] = assay: Antibacterial activity against methicillin-resistant Staphylococcus aureus 08-1 after 18 to 24 hrs by NCCLS M100-S11 two fold serial dilution method; assay type: functional
Method in brief: (§1)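 Two-fold serial dilution in agar medium. MIC read as the lowest concentration giving complete inhibition of bacterial growth after incubation at 35 °C for 18–24 h.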

Staphylococcus aureus [4] = assay: Antibacterial activity against methicillin-sensitive Staphylococcus aureus 08-1 after 18 to 24 hrs by NCCLS M100-S11 two fold serial dilution method; assay type: functional
[5] = test system: Staphylococcus epidermidis; assay: Antibacterial activity against methicillin-resistant Staphylococcus epidermidis 09-4 after 18 to 24 hrs by NCCLS M100-S11 two fold serial dilution method; assay type: functional; method in brief: as §1
[6] = test system: Staphylococcus epidermidis; assay: Antibacterial activity against methicillin-sensitive Staphylococcus epidermidis 09-3 after 18 to 24 hrs by NCCLS M100-S11 two fold serial dilution method; assay type: functional; method in brief: as §1
[7] = test system: Staphylococcus epidermidis; assay: Antibacterial activity against methicillin-sensitive Staphylococcus epidermidis 09-6 after 18 to 24 hrs by NCCLS M100-S11 two fold serial dilution method; assay type: functional; method in brief: as §1
Streptococcus pneumoniae [8] = assay: Antibacterial activity against Streptococcus pneumoniae 08-2 after 18 to 24 hrs by NCCLS M100-S11 two fold serial dilution method; assay type: functional
Streptococcus pneumoniae [9] = assay: Antibacterial activity against Streptococcus pneumoniae 08-4 after 18 to 24 hrs by NCCLS M100-S11 two fold serial dilution method; assay type: functional
Enterococcus faecium [10] = assay: Antibacterial activity against Enterococcus faecium 08-2 after 18 to 24 hrs by NCCLS M100-S11 two fold serial dilution method; assay type: functional
Enterococcus faecium [11] = assay: Antibacterial activity against Enterococcus faecium 08-7 after 18 to 24 hrs by NCCLS M100-S11 two fold serial dilution method; assay type: functional
Enterococcus faecalis [12] = assay: Antibacterial activity against Enterococcus faecalis 08-10 after 18 to 24 hrs by NCCLS M100-S11 two fold serial dilution method; assay type: functional
Enterococcus faecalis [13] = assay: Antibacterial activity against Enterococcus faecalis 08-12 after 18 to 24 hrs by NCCLS M100-S11 two fold serial dilution method; assay type: functional
Escherichia coli [14] = assay: Antibacterial activity against Escherichia coli ATCC 25922 after 18 to 24 hrs by NCCLS M100-S11 two fold serial dilution method; assay type: functional; settings: ATCC25922
Escherichia coli [15] = assay: Antibacterial activity against Escherichia coli 08-21 after 18 to 24 hrs by NCCLS M100-S11 two fold serial dilution method; assay type: functional
Escherichia coli [16] = assay: Antibacterial activity against Escherichia coli 08-22 after 18 to 24 hrs by NCCLS M100-S11 two fold serial dilution method; assay type: functional
Klebsiella pneumoniae [17] = assay: Antibacterial activity against Klebsiella pneumoniae 09-22 after 18 to 24 hrs by NCCLS M100-S11 two fold serial dilution method; assay type: functional
Pseudomonas aeruginosa [18] = assay: Antibacterial activity against Pseudomonas aeruginosa ATCC 27853 after 18 to 24 hrs by NCCLS M100-S11 two fold serial dilution method; assay type: functional
Pseudomonas aeruginosa [19] = assay: Antibacterial activity against Pseudomonas aeruginosa 09-32 after 18 to 24 hrs by NCCLS M100-S11 two fold serial dilution method; assay type: functional
Pseudomonas aeruginosa [20] = assay: Antibacterial activity against Pseudomonas aeruginosa 09-33 after 18 to 24 hrs by NCCLS M100-S11 two fold serial dilution method; assay type: functional
Pseudomonas aeruginosa [21] = assay: Antibacterial activity against Pseudomonas aeruginosa 09-34 after 18 to 24 hrs by NCCLS M100-S11 two fold serial dilution method; assay type: functional
Klebsiella pneumoniae [22] = assay: Antibacterial activity against Klebsiella pneumoniae 09-23 after 18 to 24 hrs by NCCLS M100-S11 two fold serial dilution method; assay type: functional

Structure (SMILES) | MIC (Staphylococcus aureus [2]) | MIC (Staphylococcus aureus [3]) | MIC (Staphylococcus aureus [4]) | MIC [5] | MIC [6] | MIC [7] | MIC (Streptococcus pneumoniae [8]) | MIC (Streptococcus pneumoniae [9]) | MIC (Enterococcus faecium [10]) | MIC (Enterococcus faecium [11]) | MIC (Enterococcus faecalis [12]) | MIC (Enterococcus faecalis [13]) | MIC (Escherichia coli [14]) | MIC (Escherichia coli [15]) | MIC (Escherichia coli [16]) | MIC (Klebsiella pneumoniae [17]) | MIC (Pseudomonas aeruginosa [18]) | MIC (Pseudomonas aeruginosa [19]) | MIC (Pseudomonas aeruginosa [20]) | MIC (Klebsiella pneumoniae [22]) | also measured
COc1c(N2CCN(C/C(C)=N/O)C(C)C2)c(F)cc2c(=O)c(C(=O)O)cn(C3CC3)c12 (centres undefined) | 0.25 mg/L (≈ 0.56 µM) | > 128 mg/L | 0.25 mg/L (≈ 0.56 µM) | 0.25 mg/L (≈ 0.56 µM) | 0.25 mg/L (≈ 0.56 µM) | 0.25 mg/L (≈ 0.56 µM) | 128 mg/L (≈ 287 µM) | 0.25 mg/L (≈ 0.56 µM) | > 128 mg/L | > 128 mg/L | > 128 mg/L | > 128 mg/L | 128 mg/L (≈ 287 µM) | > 128 mg/L | > 128 mg/L | > 128 mg/L | 32 mg/L (≈ 71.7 µM) | 32 mg/L (≈ 71.7 µM) | > 128 mg/L | > 128 mg/L | CC50 at 72 h [1]: 177 mg/L (≈ 396 µM); MIC (Pseudomonas aeruginosa [21]): > 128 mg/L
COc1c(N2CCN(CC/C(C)=N/O)C(C)C2)c(F)cc2c(=O)c(C(=O)O)cn(C3CC3)c12 (centres undefined) | 2 mg/L (≈ 4.34 µM) | 32 mg/L (≈ 69.5 µM) | 32 mg/L (≈ 69.5 µM) | 0.25 mg/L (≈ 0.543 µM) | 0.25 mg/L (≈ 0.543 µM) | 0.25 mg/L (≈ 0.543 µM) | 32 mg/L (≈ 69.5 µM) | 4 mg/L (≈ 8.69 µM) | 64 mg/L (≈ 139 µM) | 64 mg/L (≈ 139 µM) | > 128 mg/L | > 128 mg/L | 16 mg/L (≈ 34.7 µM) | 64 mg/L (≈ 139 µM) | 64 mg/L (≈ 139 µM) | 64 mg/L (≈ 139 µM) | 8 mg/L (≈ 17.4 µM) | 4 mg/L (≈ 8.69 µM) | > 128 mg/L | 8 mg/L (≈ 17.4 µM) | CC50 at 72 h [1]: 44.2 mg/L (≈ 96 µM); MIC (Pseudomonas aeruginosa [21]): 8 mg/L (≈ 17.4 µM)
COc1c(N2CCN(C/C(C)=N/Nc3ccccc3)C(C)C2)c(F)cc2c(=O)c(C(=O)O)cn(C3CC3)c12 (centres undefined) | 0.125 mg/L (≈ 0.24 µM) | 0.125 mg/L (≈ 0.24 µM) | 0.125 mg/L (≈ 0.24 µM) | 0.25 mg/L (≈ 0.479 µM) | 0.25 mg/L (≈ 0.479 µM) | 0.25 mg/L (≈ 0.479 µM) | 0.25 mg/L (≈ 0.479 µM) | 0.25 mg/L (≈ 0.479 µM) | 4 mg/L (≈ 7.67 µM) | 4 mg/L (≈ 7.67 µM) | 4 mg/L (≈ 7.67 µM) | 4 mg/L (≈ 7.67 µM) | 0.5 mg/L (≈ 0.959 µM) | 4 mg/L (≈ 7.67 µM) | 0.25 mg/L (≈ 0.479 µM) | 0.25 mg/L (≈ 0.479 µM) | 2 mg/L (≈ 3.83 µM) | 0.25 mg/L (≈ 0.479 µM) | 4 mg/L (≈ 7.67 µM) | 0.125 mg/L (≈ 0.24 µM) | CC50 at 72 h [1]: 11.1 mg/L (≈ 21.2 µM); MIC (Pseudomonas aeruginosa [21]): 0.25 mg/L (≈ 0.479 µM)
COc1c(N2CCNC(C)C2)c(F)cc2c(=O)c(C(=O)O)cn(C3CC3)c12 (centres undefined) [GATIFLOXACIN] | 0.125 mg/L (≈ 0.333 µM) | 0.125 mg/L (≈ 0.333 µM) | 0.06 mg/L (≈ 0.16 µM) | 0.25 mg/L (≈ 0.666 µM) | 0.25 mg/L (≈ 0.666 µM) | 8 mg/L (≈ 21.3 µM) | 4 mg/L (≈ 10.7 µM) | 0.25 mg/L (≈ 0.666 µM) | 2 mg/L (≈ 5.33 µM) | 4 mg/L (≈ 10.7 µM) | 4 mg/L (≈ 10.7 µM) | 2 mg/L (≈ 5.33 µM) | 2 mg/L (≈ 5.33 µM) | 4 mg/L (≈ 10.7 µM) | 4 mg/L (≈ 10.7 µM) | 0.125 mg/L (≈ 0.333 µM) | 1 mg/L (≈ 2.66 µM) | 8 mg/L (≈ 21.3 µM) | 4 mg/L (≈ 10.7 µM) | 2 mg/L (≈ 5.33 µM) | MIC (Pseudomonas aeruginosa [21]): 1 mg/L (≈ 2.66 µM)
C[C@H]1COc2c(N3CCN(C)CC3)c(F)cc3c(=O)c(C(=O)O)cn1c23.C[C@H]1COc2c(N3CCN(C)CC3)c(F)cc3c(=O)c(C(=O)O)cn1c23.O [LEVOFLOXACIN] | 0.25 mg/L | 0.06 mg/L | 0.25 mg/L | 0.5 mg/L | 0.06 mg/L | 2 mg/L | – | – | 4 mg/L | 8 mg/L | 8 mg/L | 8 mg/L | 2 mg/L | 8 mg/L | 4 mg/L | 16 mg/L | – | 16 mg/L | 8 mg/L | 8 mg/L | –
CCOC(=O)CCN1CCN(c2c(F)cc3c(=O)c(C(=O)O)cn(C4CC4)c3c2OC)CC1C (centres undefined) | 128 mg/L (≈ 269 µM) | – | > 128 mg/L | > 128 mg/L | > 128 mg/L | > 128 mg/L | > 128 mg/L | > 128 mg/L | > 128 mg/L | > 128 mg/L | > 128 mg/L | > 128 mg/L | 128 mg/L (≈ 269 µM) | > 128 mg/L | > 128 mg/L | > 128 mg/L | 128 mg/L (≈ 269 µM) | > 128 mg/L | > 128 mg/L | > 128 mg/L | MIC (Pseudomonas aeruginosa [21]): > 128 mg/L
